Bounds are passed on as bounds.

29 compounds from BindingDB's records for doi:10.1021/jm990049j (Dupont Pharmaceuticals, 2000) can be followed below.

Integrin alpha-IIb/beta-3, sequence (P05106 27-788 limits assumed): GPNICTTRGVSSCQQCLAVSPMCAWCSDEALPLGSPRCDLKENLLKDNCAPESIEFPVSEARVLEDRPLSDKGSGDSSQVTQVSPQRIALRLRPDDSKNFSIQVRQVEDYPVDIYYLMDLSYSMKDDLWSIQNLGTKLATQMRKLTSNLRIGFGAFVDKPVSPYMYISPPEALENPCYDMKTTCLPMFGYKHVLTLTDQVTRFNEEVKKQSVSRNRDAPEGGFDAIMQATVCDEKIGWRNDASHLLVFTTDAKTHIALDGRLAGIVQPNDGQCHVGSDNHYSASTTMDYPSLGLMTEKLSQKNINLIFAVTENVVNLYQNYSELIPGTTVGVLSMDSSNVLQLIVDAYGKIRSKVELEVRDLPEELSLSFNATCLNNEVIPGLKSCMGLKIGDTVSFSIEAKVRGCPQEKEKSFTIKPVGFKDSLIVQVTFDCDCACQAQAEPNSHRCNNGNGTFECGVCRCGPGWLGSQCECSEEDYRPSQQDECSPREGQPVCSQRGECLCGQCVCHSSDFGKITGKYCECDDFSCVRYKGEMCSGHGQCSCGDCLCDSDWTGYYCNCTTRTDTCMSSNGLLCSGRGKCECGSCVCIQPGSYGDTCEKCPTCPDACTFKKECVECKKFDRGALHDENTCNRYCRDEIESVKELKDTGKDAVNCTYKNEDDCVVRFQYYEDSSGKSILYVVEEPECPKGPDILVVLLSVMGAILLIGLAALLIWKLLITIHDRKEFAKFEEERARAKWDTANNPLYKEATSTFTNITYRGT
Integrin alpha-IIb/beta-3, sequence (P08514 32-887 limits assumed): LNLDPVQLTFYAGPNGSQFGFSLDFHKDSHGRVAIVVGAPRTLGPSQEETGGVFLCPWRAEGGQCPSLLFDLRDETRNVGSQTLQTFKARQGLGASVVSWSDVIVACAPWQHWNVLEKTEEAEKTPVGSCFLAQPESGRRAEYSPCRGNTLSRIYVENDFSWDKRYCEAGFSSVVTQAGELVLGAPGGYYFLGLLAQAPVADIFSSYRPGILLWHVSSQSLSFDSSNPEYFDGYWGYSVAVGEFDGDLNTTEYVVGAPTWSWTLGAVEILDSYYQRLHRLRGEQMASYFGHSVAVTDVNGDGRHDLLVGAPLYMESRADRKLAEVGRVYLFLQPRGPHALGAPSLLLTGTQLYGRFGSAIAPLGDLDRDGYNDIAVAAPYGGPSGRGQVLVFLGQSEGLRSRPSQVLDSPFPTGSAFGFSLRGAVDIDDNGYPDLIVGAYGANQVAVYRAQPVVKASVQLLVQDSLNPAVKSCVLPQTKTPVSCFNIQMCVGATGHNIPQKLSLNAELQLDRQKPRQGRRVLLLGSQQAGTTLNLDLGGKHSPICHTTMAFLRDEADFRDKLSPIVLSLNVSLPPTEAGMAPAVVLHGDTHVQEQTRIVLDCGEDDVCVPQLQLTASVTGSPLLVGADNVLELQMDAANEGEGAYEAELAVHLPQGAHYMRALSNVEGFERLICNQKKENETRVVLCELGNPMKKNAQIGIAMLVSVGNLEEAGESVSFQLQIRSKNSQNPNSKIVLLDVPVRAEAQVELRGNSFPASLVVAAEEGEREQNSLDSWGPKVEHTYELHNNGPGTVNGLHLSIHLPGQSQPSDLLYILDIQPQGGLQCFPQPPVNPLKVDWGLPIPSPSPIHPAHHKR
Integrin alpha-IIb/beta-3, sequence (P08514 891-1039 limits assumed): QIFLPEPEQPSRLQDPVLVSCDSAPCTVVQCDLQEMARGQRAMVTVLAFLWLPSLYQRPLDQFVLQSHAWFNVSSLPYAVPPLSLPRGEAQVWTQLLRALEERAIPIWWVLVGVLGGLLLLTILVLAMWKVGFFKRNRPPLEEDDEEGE

The test has as its target Integrin alpha-IIb/beta-3 (Homo sapiens, UniProt P08514+P05106). The test is described as follows: Inhibition of aggregation of human gel-purified platelets (GPIIbIIIa GPP). The method, boiled down:
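Human platelets from healthy-volunteer platelet-rich plasma were gel-purified on sepharose and used at 2×10^8 platelets/mL with 1 mM CaCl2 and 1 mg/mL fibrinogen. Aggregation was measured with or without compound at several concentrations and IC50 calculated. Values are single determinations.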
With `Cc1cc(C)c(S(=O)(=O)N[C@H](CNC(=O)c2ccc3c(cnn3CCCNc3ncc[nH]3)c2)C(=O)O)c(C)c1`, the IC50 – broadly, the concentration that inhibits the measured activity by half – was found to be 5 µM. That is a single-digit micromolar value.

`O=C(NC[C@H](NS(=O)(=O)c1c(Cl)cccc1Cl)C(=O)O)c1ccc2c(cnn2CCCNc2ncc[nH]2)c1` [2-(2,6-Dichloro-benzenesulfonylamino)-3-({1-[3-(1H-imidazol-2-ylamino)-propyl]-1H-indazole-5-carbonyl}-amino)-propionic acid]: the half-maximal inhibitory concentration (IC50) stood at 0.012 µM. In the case of `Cc1cccc(C)c1S(=O)(=O)N[C@@H](CNC(=O)c1ccc2c(cnn2CCCNc2ncc[nH]2)c1)C(=O)O` [2-(2,6-Dimethyl-benzenesulfonylamino)-3-({1-[3-(1H-imidazol-2-ylamino)-propyl]-1H-indazole-5-carbonyl}-amino)-propionic acid] it was 0.074 µM; in that of `O=C(NC[C@H](NS(=O)(=O)c1ccc(Cl)c(Cl)c1)C(=O)O)c1ccc2c(cnn2CCCNc2ncc[nH]2)c1` [2-(3,4-Dichloro-benzenesulfonylamino)-3-({1-[3-(1H-imidazol-2-ylamino)-propyl]-1H-indazole-5-carbonyl}-amino)-propionic acid], 0.79 µM; in that of `Cc1cc(-c2ccccc2)cc(C)c1S(=O)(=O)N[C@@H](CNC(=O)c1ccc2c(cnn2CCCNc2ncc[nH]2)c1)C(=O)O` [2-(3,5-Dimethyl-biphenyl-4-sulfonylamino)-3-({1-[3-(1H-imidazol-2-ylamino)-propyl]-1H-indazole-5-carbonyl}-amino)-propionic acid], 0.074 µM. In the case of `CC(=O)Nc1ccc(S(=O)(=O)N[C@@H](CNC(=O)c2ccc3c(cnn3CCCNc3ncc[nH]3)c2)C(=O)O)cc1` [2-(4-Acetylamino-benzenesulfonylamino)-3-({1-[3-(1H-imidazol-2-ylamino)-propyl]-1H-indazole-5-carbonyl}-amino)-propionic acid] it was 0.4 µM. Next, `O=C(NC[C@H](NS(=O)(=O)c1ccc(Cl)cc1)C(=O)O)c1ccc2c(cnn2CCCNc2ncc[nH]2)c1` [2-(4-Chloro-benzenesulfonylamino)-3-({1-[3-(1H-imidazol-2-ylamino)-propyl]-1H-indazole-5-carbonyl}-amino)-propionic acid]: 0.26 µM. On to `CC(C)(C)c1ccc(S(=O)(=O)N[C@@H](CNC(=O)c2ccc3c(cnn3CCCNc3ncc[nH]3)c2)C(=O)O)cc1` [2-(4-tert-Butyl-benzenesulfonylamino)-3-({1-[3-(1H-imidazol-2-ylamino)-propyl]-1H-indazole-5-carbonyl}-amino)-propionic acid], for which the IC50 is 2 µM. Take `O=C(NC[C@H](NS(=O)(=O)c1ccc(-c2ccccc2)cc1)C(=O)O)c1ccc2c(cnn2CCCNc2ncc[nH]2)c1` [2-(Biphenyl-4-sulfonylamino)-3-({1-[3-(1H-imidazol-2-ylamino)-propyl]-1H-indazole-5-carbonyl}-amino)-propionic acid]: the half-maximal inhibitory concentration (IC50) was found to be 0.13 µM. Turning to `CCCCS(=O)(=O)N[C@@H](CNC(=O)c1ccc2c(cnn2CCCNc2ccccn2)c1)C(=O)O` [2-(Butane-1-sulfonylamino)-3-({1-[3-(pyridin-2-ylamino)-propyl]-1H-indazole-5-carbonyl}-amino)-propionic acid], the IC50 worked out at 9 µM.

In turn, `O=C(NC[C@H](NS(=O)(=O)c1ccccc1)C(=O)O)c1ccc2c(cnn2CCCNc2ncc[nH]2)c1` [2-Benzenesulfonylamino-3-({1-[3-(1H-imidazol-2-ylamino)-propyl]-1H-indazole-5-carbonyl}-amino)-propionic acid] displayed a concentration for half-maximal inhibition (IC50) of 0.034 µM. Consider `O=C(NC[C@H](NS(=O)(=O)c1ccccc1)C(=O)O)c1ccc2c(cnn2CCCNc2ccccn2)c1` [2-Benzenesulfonylamino-3-({1-[3-(pyridin-2-ylamino)-propyl]-1H-indazole-5-carbonyl}-amino)-propionic acid], for which the 50% inhibitory concentration (IC50) came to 0.29 µM. For `O=C(N[C@@H](CNC(=O)c1ccc2c(cnn2CCCNc2ncc[nH]2)c1)C(=O)O)OCc1ccccc1` [2-Benzyloxycarbonylamino-3-({1-[3-(1H-imidazol-2-ylamino)-propyl]-1H-indazole-5-carbonyl}-amino)-propionic acid], half-maximal inhibition (IC50) was put at 1 µM. For the compound `O=C(N[C@@H](CNC(=O)c1ccc2c(cnn2CCCNc2ccccn2)c1)C(=O)O)OCc1ccccc1` [2-Benzyloxycarbonylamino-3-({1-[3-(pyridin-2-ylamino)-propyl]-1H-indazole-5-carbonyl}-amino)-propionic acid], the IC50 is more than 10 µM.

As for `CC(C)COC(=O)N[C@@H](CNC(=O)c1ccc2c(cnn2CCCNc2ccccn2)c1)C(=O)O` [2-Isobutoxycarbonylamino-3-({1-[3-(pyridin-2-ylamino)-propyl]-1H-indazole-5-carbonyl}-amino)-propionic acid], 25 µM corresponded to half-maximal inhibition (IC50). Next, `Cc1cc(C)c(S(=O)(=O)N[C@@H](CNC(=O)c2ccc3c(cnn3CCC(=O)Nc3ncc[nH]3)c2)C(=O)O)c(C)c1` [3-({1-[2-(1H-Imidazol-2-ylcarbamoyl)-ethyl]-1H-indazole-5-carbonyl}-amino)-2-(2,4,6-trimethyl-benzenesulfonylamino)-propionic acid]: 4 µM; `Cc1cc(C)c(S(=O)(=O)N[C@@H](CNC(=O)c2ccc3c(cnn3CCCNC3=NCCCN3)c2)C(=O)O)c(C)c1` [3-({1-[3-(1,4,5,6-Tetrahydro-pyrimidin-2-ylamino)-propyl]-1H-indazole-5-carbonyl}-amino)-2-(2,4,6-trimethyl-benzenesulfonylamino)-propionic acid]: 0.066 µM; `Cc1cc(C)c(S(=O)(=O)N[C@@H](CNC(=O)c2ccc3c(cnn3CCCNc3ncc[nH]3)c2)C(=O)O)c(C)c1` [3-({1-[3-(1H-Imidazol-2-ylamino)-propyl]-1H-indazole-5-carbonyl}-amino)-2-(2,4,6-trimethyl-benzenesulfonylamino)-propionic acid]: 0.021 µM.

`COc1ccc(S(=O)(=O)N[C@@H](CNC(=O)c2ccc3c(cnn3CCCNc3ncc[nH]3)c2)C(=O)O)cc1` [3-({1-[3-(1H-Imidazol-2-ylamino)-propyl]-1H-indazole-5-carbonyl}-amino)-2-(4-methoxy-benzenesulfonylamino)-propionic acid] yielded an IC50 of 0.41 µM. The compound `O=C(NC[C@H](NS(=O)(=O)c1ccc(C(F)(F)F)cc1)C(=O)O)c1ccc2c(cnn2CCCNc2ncc[nH]2)c1` [3-({1-[3-(1H-Imidazol-2-ylamino)-propyl]-1H-indazole-5-carbonyl}-amino)-2-(4-trifluoromethyl-benzenesulfonylamino)-propionic acid] gave an IC50 of 4.4 µM.

On to `O=C(NC[C@H](NS(=O)(=O)c1cccc2ccccc12)C(=O)O)c1ccc2c(cnn2CCCNc2ncc[nH]2)c1` [3-({1-[3-(1H-Imidazol-2-ylamino)-propyl]-1H-indazole-5-carbonyl}-amino)-2-(naphthalene-1-sulfonylamino)-propionic acid], for which 0.039 µM corresponded to half-maximal inhibition (IC50). `O=C(NC[C@H](NS(=O)(=O)c1ccc2ccccc2c1)C(=O)O)c1ccc2c(cnn2CCCNc2ncc[nH]2)c1` [3-({1-[3-(1H-Imidazol-2-ylamino)-propyl]-1H-indazole-5-carbonyl}-amino)-2-(naphthalene-2-sulfonylamino)-propionic acid] showed an IC50 of 0.081 µM.

Turning to `Cc1ccc(S(=O)(=O)N[C@@H](CNC(=O)c2ccc3c(cnn3CCCNc3ncc[nH]3)c2)C(=O)O)cc1` [3-({1-[3-(1H-Imidazol-2-ylamino)-propyl]-1H-indazole-5-carbonyl}-amino)-2-(toluene-4-sulfonylamino)-propionic acid], the IC50 was 0.083 µM. Compound `Cc1cc(C)c(S(=O)(=O)N[C@@H](CNC(=O)c2ccc3c(cnn3CCCNC3=NCCN3)c2)C(=O)O)c(C)c1` [3-({1-[3-(4,5-Dihydro-1H-imidazol-2-ylamino)-propyl]-1H-indazole-5-carbonyl}-amino)-2-(2,4,6-trimethyl-benzenesulfonylamino)-propionic acid] displayed an IC50 of 0.057 µM. The IC50 values of the last two compounds are within 1.5-fold of each other. As to `Cc1cc(C)c(S(=O)(=O)N[C@@H](CNC(=O)c2ccc3c(cnn3CCCNc3ccccn3)c2)C(=O)O)c(C)c1` [3-({1-[3-(Pyridin-2-ylamino)-propyl]-1H-indazole-5-carbonyl}-amino)-2-(2,4,6-trimethyl-benzenesulfonylamino)-propionic acid], the half-maximal inhibitory concentration (IC50) amounted to 0.22 µM. This IC50 is about 3.9-fold higher than that of the compound before. Next, `Cc1cc(C)c(NS(=O)(=O)N[C@@H](CNC(=O)c2ccc3c(cnn3CCCNc3ccccn3)c2)C(=O)O)c(C)c1` [3-[1-[3-(N-Pyridin-2ylamino)propyl]indazol-5-ylcarbonylamino]-2(S)-(2,4,6-trimethylphenylaminosulfonylamino) propionic acid]: 36 µM.

The compound `O=C(NC[C@H](NS(=O)(=O)Nc1ccccc1)C(=O)O)c1ccc2c(cnn2CCCNc2ccccn2)c1` [3-[1-[3-(N-Pyridin-2ylamino)propyl]indazol-5-ylcarbonylamino]-2(S)-(phenylaminosulfonylamino) propionic acid] had an IC50 of 7.8 µM. Compared with the last compound, the IC50 is about 4.6-fold lower. `O=C(NC[C@H](NS(=O)(=O)NCc1ccccc1)C(=O)O)c1ccc2c(cnn2CCCNc2ccccn2)c1` [3-[1-[3-(N-Pyridin-2ylamino)propyl]indazol-5-ylcarbonylamino]-2(S)-(phenylmethylaminosulfonylamino) propionic acid]: half-maximal inhibition (IC50) was put at 8.1 µM. `Cc1cc(C)c(S(=O)(=O)N[C@@H](CC(=O)Nc2ccc3c(cnn3CCCNc3ccccn3)c2)C(=O)O)c(C)c1` [N-{1-[3-(Pyridin-2-ylamino)-propyl]-1H-indazol-5-yl}-2-(2,4,6-trimethyl-benzenesulfonylamino)-succinamic acid] registered an IC50 of 41 µM.
